Bfl-1 A1 inh = inhibitors of the anti-apoptotic protein A1, read as caspase activation | MEF A1-2A-BIM cells, Caspase-Glo 3/7 luminescence, 3 h; percent of clofoctol response, vehicle zero | caspase activation, % (concentration not given with the values) | actives 0.066% (n = 330,000) | AID 2462;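 active = over half of replicate activation scores above 10%, or exactly half above 10 with the replicate mean above 10; inconclusive = replicate mean below 10 yet half the replicates above 10; inactive = over half of replicates below 10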
HIF activator = HIF pathway transcriptional activation; U2OS HRE-luciferase reporter, luminescence; normalized: DMSO 0%, desferrioxamine 100%; activation, % at 7.5 µM (by protocol); actives 0.32% (n = 300,000); AID 1910;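 active = mean activation of at least 10% of the iron chelator positive control signal, with at least half of replicates also reaching 10%; inconclusive = mean and replicate majority disagree about reaching 10%; inactive = mean and most replicates under 10%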
Beta cell apopt = blocks beta cell apoptosis. actives 0.8% (n = 300,000). AID 435005. protection from apoptosis, % (concentration not given with the values). INS-1E cytokine-induced death, ATP luminescence, 48 h; percent of positive-control rescue, neutral wells zero;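 active = Every replicate reaches about 75%, or at least half do and their mean reaches it too, limit read from the data; inconclusive = At least half of replicates reach the limit but their mean does not; inactive = Under half of replicates reach the limit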;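 also: 0% = cytokine-treated negative control wells and 100% = positive control rescue; higher means more ATP so stronger rescue from cytokine killing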
KLF5 inhibitor = inhibitors of KLF5 expression; actives 0.23% (n = 290,000); inhibition, % at 5 µM; DLD-1 KLF5 promoter-luciferase reporter, luminescence; AID 1700;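 active = inhibition above a per-plate limit of that plate's mean compound inhibition plus 3 SD, cut at about 60% in these data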;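 also: 0% = DMSO wells and 100% = LY294002 at 200 µM; higher means less KLF5 promoter-driven luciferase light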
T cruzi inh = T. cruzi replication inhibition; T. cruzi beta-gal in NIH3T3, luminescence, 90 h; inhibition, % (test concentration not listed); actives 1.4% (n = 300,000); AID 1885;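 active = mean inhibition across valid replicates above about 55%, limit read from the data; inconclusive = mean below that limit but half or more replicates reach it; inactive = mean below it, under half of replicates reach it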;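 also: signal also drops with host cell toxicity which is not excluded here; 0% = plate median of DMSO wells and 100% = zero luminescence signal; higher percent means less beta-gal luminescence so fewer parasites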
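compound dosing = single 50 nL compound addition per well in DMSO | material = NIH/3T3 host cells with β-galactosidase reporter T. cruzi | input = 5,000 host fibroblasts per well | timing = ≥90 h infection period, 3 h prior cell attachment | read-out basis = percent inhibition of parasite-derived β-gal signal | detection = GalScreen β-gal luminescence, detergent lysis, 60 min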
Numbers without * were called inactive; ? = inconclusive; nt = no result given. Only some compounds are listed: those with a hit (about 2.3% of all), similar ones and a draw of the others.

SMILES	Bfl-1 A1 inh	HIF activator	Beta cell apopt	KLF5 inhibitor	T cruzi inh
COC(=O)C1=C(CS(=O)(=O)c2cc(Cl)ccc2OC)NC(=O)NC1c1ccc(O)c(OC)c1 (stereo unspecified)	-0.6	2.2	-9.3	10.4	-2.6
COc1ccc(C(=O)N2CCCC(CNC(=O)c3ccc(F)cc3)C2)cc1OC (stereo unspecified)	nt	0.1	nt	-12.7	-18.0
CCOC(=O)c1ccc(N2CCN(C(=O)c3ccccc3)CC2)c(NC(=O)c2ccco2)c1	-0.6	-0.1	4.0	6.3	10.1
COc1ccc(S(=O)(=O)N2CCc3ccccc32)cc1C(=O)NCC(c1ccco1)N1CCCC1 (stereo unspecified)	0.7	nt	0.0	nt	nt
C#CCOCCOCCOCCNc1nc(N2CCN(C(=O)CCCCCCCCCCNC(=O)[C@H]([C@@H](C)CC)n3cc(CCCCN=C(N)N)nn3)CC2)nc(N2CCN(C(=O)CCCCCCCCCCNC(=O)[C@H](CO)n3cc(CCCCCN)nn3)CC2)n1	0.0	nt	108.0*	nt	nt
Cc1ccc2nc(/C(C#N)=C\c3ccc(N4CCOCC4)o3)[nH]c2c1	-0.8	3.4	11.1	7.4	42.6
Clc1ccc2[nH]cc(-c3nnnn3-c3ccc4ccccc4c3)c2c1	-0.8	-0.1	30.7	-11.5	68.8*
Cc1ccc(NC(=O)C(C)OC(=O)CCN=C2NS(=O)(=O)c3ccccc32)cc1 (stereo unspecified)	0.2	0.6	-2.7	nt	-2.7
CCN1CCCc2cc(CN(CCN3CCOCC3)C(=S)Nc3ccc(OC)c(Cl)c3)ccc21	-0.5	0.2	-0.7	-24.1	59.1*
COc1cccc(CN2CCCC(CNC(=O)c3ccc(F)cc3)C2)c1OC (stereo unspecified)	1.5	0.2	-2.9	-42.2	68.4*
COc1ccccc1/C=C/CN1CCCC(CCC(=O)NCc2ccc(F)c(F)c2)C1 (stereo unspecified)	1.5	0.1	-12.3	7.4	67.6*
CCN(C[C@H]1N[C@@](C)(C(=O)OC)[C@H]2C(=O)N(C)C(=O)[C@@H]12)C(=O)Nc1ccc(C(F)(F)F)cc1	-0.5	nt	-6.8	nt	nt
CCN1CCN(c2nc(C)c3c(n2)CC(C)CC3=O)CC1 (stereo unspecified)	-0.4	-0.8	-3.6	-26.7	13.3
S=C(NCc1ccccc1)N1CCn2cccc2C1c1ccncc1 (stereo unspecified)	0.5	-0.8	-3.8	-2.6	12.9
Cc1cc(C)cc(NC(=O)Nc2ccc(-n3ccc(C(F)(F)F)n3)cc2)c1	0.4	0.5	29.7	-8.6	9.1
O=C(NCc1ccccc1)NC12CC3CC(CC(C3)C1)C2	0.0	-0.4	-1.4	-9.5	-0.3
O=[N+]([O-])c1ccc(CN2CCN(Cc3c[nH]c4ccccc34)CC2)cc1	-0.4	0.6	3.1	-6.6	55.8*
CC[C@@]1(C(=O)OC)N[C@H](CN(C)C(=O)Nc2ccc(Cl)cc2)[C@@H]2C(=O)N(Cc3ccccc3)C(=O)[C@@H]21	0.4	nt	-2.7	nt	nt
CCCCOc1cc(NCc2ccccc2)c2ncn(C(C)C)c2c1	-1.2	nt	79.5*	nt	nt
N#Cc1ccccc1OCC(=O)OCC(=O)NC1CCCC1	-0.6	nt	-2.7	nt	nt
C#CCOCCOCCOCCNc1nc(N2CCN(C(=O)CCCCCCCCCCNC(=O)[C@H]([C@@H](C)CC)n3cc(CCCCN=C(N)N)nn3)CC2)nc(N2CCN(C(=O)CCCCCCCCCCNC(=O)[C@H](CCCCN)n3cc(C)nn3)CC2)n1	-0.6	nt	98.0*	nt	nt
Cc1cccc(N2C(=O)CSC2c2cccnc2)c1 (stereo unspecified)	-0.1	-0.2	-7.5	2.9	-4.4
Cc1cc(Cl)c2oc(C(=O)N3CCN(c4ccncc4)CC3)c(C)c2c1	2.4	-2.9	48.4	-24.4	60.5*
COc1ccc(Nc2cc(C)c3c(O)cccc3n2)cc1	-2.3	2.1	1.9	-120.8	59.7*
O=C(Nc1ccc(N2CCN(C(=O)c3ccccc3)CC2)cc1)c1cccnc1	0.2	0.4	21.8	-5.5	21.0
SMILES	Bfl-1 A1 inh	HIF activator	Beta cell apopt	KLF5 inhibitor	T cruzi inh
c1ccc(CNc2nc(-c3ccccn3)nc3ccccc23)cc1	-0.1	1.3	105.8*	9.5	19.2
Nc1c(Cl)ncnc1N/N=C/c1ccc2ccccc2n1	-3.9	nt	113.4*	-16.5	nt
CC1CC(C)CN(C(=O)c2ccc(-c3ccc([N+](=O)[O-])cc3)o2)C1 (stereo unspecified)	10.1*	1.8	-2.5	nt	21.2
Cn1c(C(=O)O)c(CC(=O)Nc2ccc3c(c2)OCCO3)c2ccccc21	-1.5	-1.6	-6.0	-6.3	-9.3
C/C(=N\NC(=O)C(=O)Nc1cccc(Cl)c1)c1ccncc1	-3.7	-0.2	80.9*	-49.8	-115.9
O=C(Nc1nc2ccc(F)cc2s1)c1ccccn1	0.3	-0.7	75.7*	59.8	51.9
COc1ccc(-c2nc3cnccn3c2NCc2ccccc2)cc1SC1CCCCC1	0.1	-0.2	9.9	nt	33.0
Nc1ncnc2c1ncn2[C@@H]1O[C@H](CO)C[C@@H]1O	?	-0.1	nt	8.5	60.8*
CCOc1ccccc1NC(=O)CN1CCC(NC(=O)Nc2ccccc2)CC1	-0.2	0.0	7.5	-7.2	23.5
Clc1ccc(SCCOCCN2CCOCC2)cc1	-0.2	-0.6	-0.1	-62.0	57.5*
CCOc1ccc(N2CC(C(=O)Nc3cccnc3)CC2=O)cc1 (stereo unspecified)	-0.3	-0.3	-2.1	-13.0	14.7
CCN1CN(CCc2ccccc2)CNC1=S	-1.0	269.8*	-4.1	-2.0	-11.6
Cc1sc2ncnc(Sc3nnnn3-c3ccc(Cl)cc3)c2c1C	0.3	16.9*	2.7	-21.7	26.0
CCOc1ccc(-c2cc(C(=O)NCCCn3ccnc3)c3cc(Br)ccc3n2)cc1	0.1	-5.3	108.2*	-5.8	48.1
Cc1ccc(-c2sc(-c3ccccc3)nc2CC(=O)Nc2ccccc2F)cc1	0.0	0.0	141.1*	-10.5	42.0
CCN1CCN(c2cc(C)c3cc(NC(=S)N4CCCCC4)ccc3n2)CC1	0.4	2.9	-1.3	-23.3	57.7*
CC1(c2ccccc2)NC(=O)N(CC(=O)NCC2CCCO2)C1=O (stereo unspecified)	-0.4	nt	-0.7	nt	nt
COc1ccc(-c2csc(Nc3ccccc3)[n+]2Cc2ccccc2)cc1	-2.5	1.9	7.0	-14.8	18.3
COc1cccc(/C=N/Nc2nc(Nc3ccc([N+](=O)[O-])cc3)nc(N3CCCC3)n2)c1O	-1.1	-0.4	59.9	-6.5	54.9*
CN(C)CCCNc1cn[nH]c(=O)c1Cl	0.7	-0.2	-3.3	-42.4	70.3*
O=C1[C@@H]2Cc3c([nH]c4ccccc34)C(c3cccc([N+](=O)[O-])c3)N2C(=O)CN1C1CCN(Cc2ccccc2)CC1 (stereo partly specified)	-0.2	-35.3	4.7	22.2	70.9*

High-throughput results (PubChem)
